Results as given in ChEMBL document CHEMBL5030505, “Assessment of NR4A Ligands That Directly Bind and Modulate the Orphan Nuclear Receptor Nurr1” (J Med Chem, 2020).

Target: Nuclear receptor subfamily 4 group A member 2 (Homo sapiens) (UniProt P43354)
Experiment: Modulation of full length human Nurr1 expressed in HEK293T cells co-transfected with RXRalpha and luciferase reporter plasmid harboring NurRE response element assessed as increase in luciferase activity incubated for 18 hrs by luciferase reporter-gene assay
Assay type: cell-based
Conditions: filed as modulator
How it was run: (§1)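 Full-length Nurr1 plasmid, alone (2 μg) or 1 μg plus full-length RXRα (1 μg), cotransfected with 3xNBRE- or 3xNurRE-luciferase reporter (6 μg) using Lipofectamine 2000, 18 h. Cells replated at 10,000/well for 4 h. Four ligand concentrations, or vehicle (water, ethanol or DMSO), added in quadruplicate for 18 h. Luciferase read. Fold change vs vehicle, mean ± s.e.m., one-way ANOVA vs vehicle.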

Nuclear receptor subfamily 4 group A member 2 (Homo sapiens), sequence (P43354 whole entry): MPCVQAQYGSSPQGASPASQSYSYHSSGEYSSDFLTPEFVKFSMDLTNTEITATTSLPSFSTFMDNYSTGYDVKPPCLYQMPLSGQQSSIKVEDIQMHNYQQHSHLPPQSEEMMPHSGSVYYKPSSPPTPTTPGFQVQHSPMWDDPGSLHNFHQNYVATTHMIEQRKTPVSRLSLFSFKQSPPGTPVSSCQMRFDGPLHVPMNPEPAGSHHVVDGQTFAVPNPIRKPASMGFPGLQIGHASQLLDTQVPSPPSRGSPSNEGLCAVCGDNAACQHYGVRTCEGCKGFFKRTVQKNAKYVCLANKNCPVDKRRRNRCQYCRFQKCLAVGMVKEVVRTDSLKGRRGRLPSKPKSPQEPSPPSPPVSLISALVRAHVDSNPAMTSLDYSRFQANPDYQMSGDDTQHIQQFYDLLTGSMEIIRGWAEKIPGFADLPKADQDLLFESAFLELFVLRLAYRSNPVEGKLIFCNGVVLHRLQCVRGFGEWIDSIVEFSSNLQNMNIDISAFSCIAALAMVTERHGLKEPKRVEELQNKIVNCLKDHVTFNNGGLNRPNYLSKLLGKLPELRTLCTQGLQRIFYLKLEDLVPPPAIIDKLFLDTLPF

Activity | SMILES
Dose-Dependent Effect | CCN(CC)Cc1cc(Nc2ccnc3cc(Cl)ccc23)ccc1O [AMODIAQUINE]

Target: Nuclear receptor subfamily 4 group A member 3 (Homo sapiens) (UniProt Q92570)
Sequence (Q92570 whole entry): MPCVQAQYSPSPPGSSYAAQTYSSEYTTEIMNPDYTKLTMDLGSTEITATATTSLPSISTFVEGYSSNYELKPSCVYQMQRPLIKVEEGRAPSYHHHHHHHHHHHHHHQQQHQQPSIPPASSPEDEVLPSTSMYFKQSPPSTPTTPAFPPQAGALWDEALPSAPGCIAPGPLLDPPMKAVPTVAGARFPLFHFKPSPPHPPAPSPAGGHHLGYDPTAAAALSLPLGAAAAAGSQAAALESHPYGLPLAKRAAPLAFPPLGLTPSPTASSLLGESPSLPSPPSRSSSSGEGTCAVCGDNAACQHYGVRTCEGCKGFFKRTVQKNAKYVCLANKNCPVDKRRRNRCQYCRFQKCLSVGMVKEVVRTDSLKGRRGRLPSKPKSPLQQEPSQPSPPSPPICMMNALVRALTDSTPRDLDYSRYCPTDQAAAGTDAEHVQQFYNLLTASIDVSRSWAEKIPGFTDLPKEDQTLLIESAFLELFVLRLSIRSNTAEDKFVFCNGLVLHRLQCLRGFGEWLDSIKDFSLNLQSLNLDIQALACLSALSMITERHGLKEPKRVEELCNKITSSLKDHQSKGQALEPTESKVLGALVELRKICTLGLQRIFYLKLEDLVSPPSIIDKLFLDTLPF
Experiment: Modulation of full length human NOR1 expressed in SK-N-BE(2) cells co-transfected with RXRalpha and luciferase reporter plasmid harboring NBRE response element assessed as increase in luciferase activity incubated for 18 by luciferase reporter gene assay
Assay type: cell-based
Conditions: SKNBE2, filed as modulator, time 18.0 hrs
How it was run: (§2)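 Cells seeded at 1.5 million per 10-cm dish. Next day they were transfected (Lipofectamine 2000) with full-length Nur77 or NOR-1 expression plasmid, either alone (2 μg) or 1 μg plus full-length RXRα (1 μg), and 3xNBRE- or 3xNurRE-luciferase reporter (6 μg), 18 h. Cells replated at 10,000/well, 4 h, then ligand dose response added in quadruplicate for 18 h. Luciferase luminescence read.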

Activity | SMILES
Dose-Dependent Effect | CCN(CC)Cc1cc(Nc2ccnc3cc(Cl)ccc23)ccc1O [AMODIAQUINE]

Target: Nuclear receptor subfamily 4 group A member 2 (Homo sapiens) (UniProt P43354)
Experiment: Modulation of full length human Nurr1 expressed in HEK293T cells co-transfected with luciferase reporter plasmid harboring NBRE response element assessed as increase in luciferase activity incubated for 18 hrs by luciferase reporter-gene assay
Assay type: cell-based
Conditions: filed as modulator
How it was run: as §1

Activity | SMILES
Dose-Dependent Effect | CCN(CC)Cc1cc(Nc2ccnc3cc(Cl)ccc23)ccc1O [AMODIAQUINE]

Target: Nuclear receptor subfamily 4immunitygroup A member 1 (Homo sapiens) (UniProt P22736)
Sequence (P22736 whole entry): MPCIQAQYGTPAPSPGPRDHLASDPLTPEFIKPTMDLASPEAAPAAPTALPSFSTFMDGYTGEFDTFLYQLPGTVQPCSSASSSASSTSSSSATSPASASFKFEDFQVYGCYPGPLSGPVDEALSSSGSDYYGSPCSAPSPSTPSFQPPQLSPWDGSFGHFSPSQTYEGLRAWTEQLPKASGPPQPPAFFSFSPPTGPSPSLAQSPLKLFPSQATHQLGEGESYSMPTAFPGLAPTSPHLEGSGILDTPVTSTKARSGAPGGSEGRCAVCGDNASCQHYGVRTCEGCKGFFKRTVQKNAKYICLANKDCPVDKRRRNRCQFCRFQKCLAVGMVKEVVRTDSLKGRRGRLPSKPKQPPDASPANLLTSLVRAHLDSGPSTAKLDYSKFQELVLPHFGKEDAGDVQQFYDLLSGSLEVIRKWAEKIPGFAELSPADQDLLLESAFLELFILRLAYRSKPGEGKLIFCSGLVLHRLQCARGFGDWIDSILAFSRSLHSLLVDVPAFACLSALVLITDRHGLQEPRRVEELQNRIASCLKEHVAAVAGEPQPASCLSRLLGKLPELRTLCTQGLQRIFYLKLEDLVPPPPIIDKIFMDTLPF
Experiment: Modulation of full length human Nur77 expressed in PC12 cells co-transfected with luciferase reporter plasmid harboring NurRE response element assessed as increase in luciferase activity incubated for 18 by luciferase reporter gene assay
Assay type: cell-based
Conditions: PC-12, filed as modulator, time 18.0 hrs
How it was run: as §2

Activity | SMILES
Dose-Dependent Effect | CCN(CC)Cc1cc(Nc2ccnc3cc(Cl)ccc23)ccc1O [AMODIAQUINE]

Target: Nuclear receptor subfamily 4 group A member 2 (Homo sapiens) (UniProt P43354)
Experiment: Modulation of full length human Nurr1 expressed in HEK293T cells co-transfected with luciferase reporter plasmid harboring NurRE response element assessed as increase in luciferase activity incubated for 18 hrs by luciferase reporter-gene assay
Assay type: cell-based
Conditions: filed as modulator
How it was run: as §1

Activity | SMILES
Dose-Dependent Effect | CCN(CC)Cc1cc(Nc2ccnc3cc(Cl)ccc23)ccc1O [AMODIAQUINE]

Target: Nuclear receptor subfamily 4 group A member 3 (Homo sapiens) (UniProt Q92570)
Experiment: Modulation of full length human NOR1 expressed in HEK293T cells co-transfected with RXRalpha luciferase reporter plasmid harboring NurRE response element assessed as increase in luciferase activity incubated for 18 hrs by luciferase reporter gene assay
Assay type: cell-based
Conditions: filed as modulator
How it was run: (§3)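 Full-length NOR-1 plasmid was transfected via Lipofectamine 2000, either alone (2 μg) or at 1 μg with full-length RXRα (1 μg). It was paired with a 3xNBRE or 3xNurRE luciferase reporter (6 μg), 8 μg total DNA, for 18 h. Cells were replated at 10,000/well for 4 h, then given a full ligand dose response or vehicle in quadruplicate for 18 h. Luciferase was read; no EC50/IC50 was fitted.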

Activity | SMILES
Dose-Dependent Effect | CCN(CC)Cc1cc(Nc2ccnc3cc(Cl)ccc23)ccc1O [AMODIAQUINE]

Target: Nuclear receptor subfamily 4 group A member 3 (Homo sapiens) (UniProt Q92570)
Experiment: Modulation of full length human NOR1 expressed in PC12 cells co-transfected with RXRalpha and luciferase reporter plasmid harboring NBRE response element assessed as increase in luciferase activity incubated for 18 by luciferase reporter gene assay
Assay type: cell-based
Conditions: PC-12, filed as modulator, time 18.0 hrs
How it was run: as §3

Activity | SMILES
Dose-Dependent Effect | CCN(CC)Cc1cc(Nc2ccnc3cc(Cl)ccc23)ccc1O [AMODIAQUINE]

Target: Nuclear receptor subfamily 4immunitygroup A member 1 (Homo sapiens) (UniProt P22736)
Experiment: Modulation of full length human Nur77 expressed in SK-N-BE(2) cells co-transfected with RXRalpha and luciferase reporter plasmid harboring NBRE response element assessed as increase in luciferase activity incubated for 18 by luciferase reporter gene assay
Assay type: cell-based
Conditions: SKNBE2, filed as modulator, time 18.0 hrs
How it was run: as §2

Activity | SMILES
Dose-Dependent Effect | CCN(CC)Cc1cc(Nc2ccnc3cc(Cl)ccc23)ccc1O [AMODIAQUINE]

Target: Nuclear receptor subfamily 4immunitygroup A member 1 (Homo sapiens) (UniProt P22736)
Experiment: Modulation of full length human Nur77 expressed in PC12 cells co-transfected with RXRalpha and luciferase reporter plasmid harboring NurRE response element assessed as increase in luciferase activity incubated for 18 by luciferase reporter gene assay
Assay type: cell-based
Conditions: PC-12, filed as modulator, time 18.0 hrs
How it was run: as §2

Activity | SMILES
Dose-Dependent Effect | CCN(CC)Cc1cc(Nc2ccnc3cc(Cl)ccc23)ccc1O [AMODIAQUINE]

Target: Nuclear receptor subfamily 4 group A member 2 (Homo sapiens) (UniProt P43354)
Experiment: Modulation of full length human Nurr1 expressed in SKNBE(2) cells co-transfected with RXRalpha and luciferase reporter plasmid harboring NBRE response element assessed as increase in luciferase activity incubated for 18 hrs by luciferase reporter-gene assay
Assay type: cell-based
Conditions: SKNBE2, filed as modulator
How it was run: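 SK-N-BE(2)-C cells were kept in 1:1 EMEM/F12 with 10% FBS at 37°C and 5% CO2. They were cotransfected with full-length Nurr1 (1 μg), full-length RXRα (1 μg) and 3xNBRE- or 3xNurRE-luc reporter (6 μg) for 18 h, replated at 10,000 cells/well for 4 h, and then treated with ligand or vehicle in quadruplicate for 18 h. The readout was luciferase luminescence as fold over vehicle, reported as mean ± s.e.m. (n=4) from 2 independent experiments, one-way ANOVA.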

Activity | SMILES
Dose-Dependent Effect | CCN(CC)Cc1cc(Nc2ccnc3cc(Cl)ccc23)ccc1O [AMODIAQUINE]

Target: Nuclear receptor subfamily 4immunitygroup A member 1 (Homo sapiens) (UniProt P22736)
Experiment: Modulation of full length human Nur77 expressed in HEK293 cells co-transfected with RXRalpha and luciferase reporter plasmid harboring NurRE response element assessed as increase in luciferase activity incubated for 18 hrs by luciferase reporter gene assay
Assay type: cell-based
Conditions: filed as modulator
How it was run: as §2

Activity | SMILES
Dose-Dependent Effect | CCN(CC)Cc1cc(Nc2ccnc3cc(Cl)ccc23)ccc1O [AMODIAQUINE]

Target: Nuclear receptor subfamily 4 group A member 3 (Homo sapiens) (UniProt Q92570)
Experiment: Modulation of full length human NOR1 expressed in SK-N-BE(2) cells co-transfected with RXRalpha and luciferase reporter plasmid harboring NurRE response element assessed as increase in luciferase activity incubated for 18 by luciferase reporter gene assay
Assay type: cell-based
Conditions: SKNBE2, filed as modulator, time 18.0 hrs
How it was run: as §2

Activity | SMILES
Dose-Dependent Effect | CCN(CC)Cc1cc(Nc2ccnc3cc(Cl)ccc23)ccc1O [AMODIAQUINE]

Target: Nuclear receptor subfamily 4immunitygroup A member 1 (Homo sapiens) (UniProt P22736)
Experiment: Modulation of full length human Nur77 expressed in SK-N-BE(2) cells co-transfected with luciferase reporter plasmid harboring NurRE response element assessed as increase in luciferase activity incubated for 18 by luciferase reporter gene assay
Assay type: cell-based
Conditions: SKNBE2, filed as modulator, time 18.0 hrs
How it was run: as §2

Activity | SMILES
Dose-Dependent Effect | CCN(CC)Cc1cc(Nc2ccnc3cc(Cl)ccc23)ccc1O [AMODIAQUINE]

Target: Nuclear receptor subfamily 4immunitygroup A member 1 (Homo sapiens) (UniProt P22736)
Experiment: Modulation of full length human Nur77 expressed in HEK293 cells co-transfected with luciferase reporter plasmid harboring NurRE response element assessed as increase in luciferase activity incubated for 18 hrs by luciferase reporter gene assay
Assay type: cell-based
Conditions: filed as modulator
How it was run: as §2

Activity | SMILES
Dose-Dependent Effect | CCN(CC)Cc1cc(Nc2ccnc3cc(Cl)ccc23)ccc1O [AMODIAQUINE]

Target: Nuclear receptor subfamily 4 group A member 2 (Homo sapiens) (UniProt P43354)
Experiment: Modulation of full length human Nurr1 expressed in SKNBE(2) cells co-transfected with luciferase reporter plasmid harboring NBRE response element assessed as increase in luciferase activity incubated for 18 hrs by luciferase reporter-gene assay
Assay type: cell-based
Conditions: SKNBE2, filed as modulator
How it was run: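 Transfection of SK-N-BE(2)-C cells (1:1 EMEM/F12, 10% FBS, 37°C, 5% CO2) used full-length Nurr1 alone (2 μg, no RXRα) with 3xNBRE- or 3xNurRE-luciferase reporter (6 μg) for 18 h. Cells were replated at 10,000/well for 4 h, then exposed to ligand or vehicle in quadruplicate for 18 h. Luminescence was expressed as fold over vehicle, as mean ± s.e.m. (n=4) from 2 independent experiments, one-way ANOVA against vehicle.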

Activity | SMILES
Dose-Dependent Effect | CCN(CC)Cc1cc(Nc2ccnc3cc(Cl)ccc23)ccc1O [AMODIAQUINE]

Target: Nuclear receptor subfamily 4immunitygroup A member 1 (Homo sapiens) (UniProt P22736)
Experiment: Modulation of full length human Nur77 expressed in SK-N-BE(2) cells co-transfected with RXRalpha and luciferase reporter plasmid harboring NurRE response element assessed as increase in luciferase activity incubated for 18 by luciferase reporter gene assay
Assay type: cell-based
Conditions: SKNBE2, filed as modulator, time 18.0 hrs
How it was run: as §2

Activity | SMILES
Dose-Dependent Effect | CCN(CC)Cc1cc(Nc2ccnc3cc(Cl)ccc23)ccc1O [AMODIAQUINE]

Target: Nuclear receptor subfamily 4immunitygroup A member 1 (Homo sapiens) (UniProt P22736)
Experiment: Modulation of full length human Nur77 expressed in PC12 cells co-transfected with RXRalpha and luciferase reporter plasmid harboring NBRE response element assessed as increase in luciferase activity incubated for 18 by luciferase reporter gene assay
Assay type: cell-based
Conditions: PC-12, filed as modulator, time 18.0 hrs
How it was run: as §2

Activity | SMILES
Dose-Dependent Effect | CCN(CC)Cc1cc(Nc2ccnc3cc(Cl)ccc23)ccc1O [AMODIAQUINE]

Target: Nuclear receptor subfamily 4 group A member 3 (Homo sapiens) (UniProt Q92570)
Experiment: Modulation of full length human NOR1 expressed in PC12 cells co-transfected with luciferase reporter plasmid harboring NBRE response element assessed as increase in luciferase activity incubated for 18 by luciferase reporter gene assay
Assay type: cell-based
Conditions: PC-12, filed as modulator, time 18.0 hrs
How it was run: as §3

Activity | SMILES
Dose-Dependent Effect | CCN(CC)Cc1cc(Nc2ccnc3cc(Cl)ccc23)ccc1O [AMODIAQUINE]

Target: Nuclear receptor subfamily 4 group A member 3 (Homo sapiens) (UniProt Q92570)
Experiment: Modulation of full length human NOR1 expressed in PC12 cells co-transfected with RXRalpha and luciferase reporter plasmid harboring NurRE response element assessed as increase in luciferase activity incubated for 18 by luciferase reporter gene assay
Assay type: cell-based
Conditions: PC-12, filed as modulator, time 18.0 hrs
How it was run: as §3

Activity | SMILES
Dose-Dependent Effect | CCN(CC)Cc1cc(Nc2ccnc3cc(Cl)ccc23)ccc1O [AMODIAQUINE]
